According to ChEMBL document CHEMBL3758168, “Hybrid triazoles: Design and synthesis as potential dual inhibitor of growth and efflux inhibition in tuberculosis” (Eur J Med Chem, 2016):
Converted amounts (≈) assume the structure as drawn.

Tests used:
[1] = system: Mycobacterium tuberculosis; assay: Antibacterial activity against Mycobacterium tuberculosis H37Rv ATCC 27294T assessed as rifampin MIC at 0.25 ug/ml after 7 days by microdilution checkerboard assay; assay type: functional; conditions: 168 h
Method in brief: (§1)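 Two-dimensional checkerboard in H37Rv at 10^5 CFU/ml in MB7H9/OADC. Partner drug (amikacin, EtBr, isoniazid, ofloxacin or rifampin) two-fold serially diluted across columns 3-11. Test compound two-fold serially diluted down rows 2-6. Plates incubated 7 days at 37 °C, then MTT added overnight. […] Run in triplicate.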

[2] = system: Mycobacterium tuberculosis; assay: Antibacterial activity against Mycobacterium tuberculosis H37Rv ATCC 27294T assessed as rifampin MIC at 1 ug/ml after 7 days by microdilution checkerboard assay; assay type: functional; conditions: 168 h
Method in brief: (§2)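 M. tuberculosis H37Rv grown in MB7H9 + 10% OADC at 37 °C to OD600 0.8; plates inoculated at 10^5 CFU/ml. Rifampicin two-fold serially diluted across columns, test compound two-fold diluted down rows (two-dimensional checkerboard). Sealed, 37 °C for seven days, then MTT added and incubated overnight. MIC read as no colour change. Triplicate.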

[3] = system: Mycolicibacterium smegmatis; assay: Anti-tubercular activity against Mycobacterium smegmatis MC2 155 ATCC 700084 after 3 days by microdilution method; assay type: functional; conditions: MC2 155 ATCC 700084, 72 h
Method in brief: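 M. smegmatis mc2155 grown in MB7H9 + 10% OADC at 37 °C with shaking to OD600 0.8. Inoculum set to 0.5 McFarland, diluted 1:100, and mixed 1:1 with two-fold serial dilutions in MB7H9. Plates incubated 3 days at 37 °C with growth and sterility controls. MIC taken as the lowest concentration with no visible growth.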

[4] = system: Mycobacterium tuberculosis; assay: Antibacterial activity against Mycobacterium tuberculosis H37Rv ATCC 27294T assessed as ofloxacin MIC at 2 ug/ml after 7 days by microdilution checkerboard assay; assay type: functional; conditions: 168 h; method in brief: as §1
[5] = system: Mycobacterium tuberculosis; assay: Antibacterial activity against Mycobacterium tuberculosis H37Rv ATCC 27294T assessed as rifampin MIC at 0.5 ug/ml after 7 days by microdilution checkerboard assay; assay type: functional; conditions: 168 h; method in brief: as §2
[6] = system: Mycobacterium tuberculosis; assay: Antibacterial activity against Mycobacterium tuberculosis H37Rv ATCC 27294T assessed as ethidium bromide MIC at 16 ug/ml after 7 days by microdilution checkerboard assay; assay type: functional; conditions: 168 h; method in brief: as §1
[7] = system: Mycobacterium tuberculosis; assay: Antibacterial activity against Mycobacterium tuberculosis H37Rv ATCC 27294T assessed as ethidium bromide MIC at 1 ug/ml after 7 days by microdilution checkerboard assay; assay type: functional; conditions: 168 h; method in brief: as §1
[8] = system: Mycobacterium tuberculosis; assay: Antibacterial activity against Mycobacterium tuberculosis H37Rv ATCC 27294T assessed as isoniazid MIC at 0.25 ug/ml after 7 days by microdilution checkerboard assay; assay type: functional; conditions: 168 h; method in brief: as §1
[9] = system: Mycobacterium tuberculosis; assay: Antibacterial activity against Mycobacterium tuberculosis H37Rv ATCC 27294T assessed as isoniazid MIC at 16 ug/ml after 7 days by microdilution checkerboard assay; assay type: functional; conditions: 168 h; method in brief: as §1
[10] = system: Mycobacterium tuberculosis; assay: Antibacterial activity against Mycobacterium tuberculosis H37Rv ATCC 27294T assessed as isoniazid MIC at 4 ug/ml after 7 days by microdilution checkerboard; assay type: functional; conditions: 168 h; method in brief: as §1
[11] = system: Mycobacterium tuberculosis; assay: Antibacterial activity against Mycobacterium tuberculosis H37Rv ATCC 27294T assessed as amikacin MIC at 2 ug/ml after 7 days by microdilution checkerboard assay; assay type: functional; conditions: 168 h; method in brief: as §1
[12] = Cytotoxicity against human MDM assessed as cell viability after 3 days by Alamar blue dye-based fluorocytometric analysis relative to control; conditions: 72 h
[13] = system: Mycobacterium tuberculosis; assay: Antibacterial activity against Mycobacterium tuberculosis H37Rv ATCC 27294T assessed as ofloxacin MIC at 8 ug/ml after 7 days by microdilution checkerboard assay; assay type: functional; conditions: 168 h; method in brief: as §1
[14] = system: Mycobacterium tuberculosis; assay: Antibacterial activity against Mycobacterium tuberculosis H37Rv ATCC 27294T assessed as isoniazid MIC at 1 ug/ml after 7 days by microdilution checkerboard assay; assay type: functional; conditions: 168 h; method in brief: as §1
[15] = system: Mycobacterium tuberculosis; assay: Antibacterial activity against Mycobacterium tuberculosis H37Rv ATCC 27294T assessed as rifampin MIC at 16 ug/ml after 7 days by microdilution checkerboard assay; assay type: functional; conditions: 168 h; method in brief: as §2
[16] = system: Mycobacterium tuberculosis; assay: Antibacterial activity against Mycobacterium tuberculosis H37Rv ATCC 27294T assessed as ethidium bromide MIC at 4 ug/ml after 7 days by microdilution checkerboard assay; assay type: functional; conditions: 168 h; method in brief: as §1
[17] = system: Mycobacterium tuberculosis; assay: Antibacterial activity against Mycobacterium tuberculosis H37Rv ATCC 27294T assessed as ofloxacin MIC at 0.25 ug/ml after 7 days by microdilution checkerboard assay; assay type: functional; conditions: 168 h; method in brief: as §1
[18] = system: Mycobacterium tuberculosis; assay: Antibacterial activity against Mycobacterium tuberculosis H37Rv ATCC 27294T assessed as ethidium bromide MIC at 0.25 ug/ml after 7 days by microdilution checkerboard assay; assay type: functional; conditions: 168 h; method in brief: as §1
[19] = system: Mycobacterium tuberculosis; assay: Anti-tubercular activity against Mycobacterium tuberculosis H37Rv ATCC 27294T after 7 days by mircodilution method; assay type: functional; conditions: 168 h
Method in brief: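 H37Rv grown static in MB7H9 + 10% OADC at 37 °C to OD600 0.8, then diluted to about 10^5 cells/ml. Mixed 1:1 with two-fold serial dilutions in MB7H9/OADC and incubated 7 days at 37 °C. MTT added to final 2.5% and plates incubated overnight. MIC is the lowest concentration with no colour change. Run in triplicate.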

[20] = system: Mycobacterium tuberculosis; assay: Antibacterial activity against Mycobacterium tuberculosis H37Rv ATCC 27294T assessed as amikacin MIC at 16 ug/ml after 7 days by microdilution checkerboard assay; assay type: functional; conditions: 168 h; method in brief: as §1
[21] = system: Mycobacterium tuberculosis; assay: Antibacterial activity against Mycobacterium tuberculosis H37Rv ATCC 27294T assessed as rifampin MIC at 4 ug/ml after 7 days by microdilution checkerboard assay; assay type: functional; conditions: 168 h; method in brief: as §2
[22] = system: Mycobacterium tuberculosis; assay: Antibacterial activity against Mycobacterium tuberculosis H37Rv ATCC 27294T assessed as isoniazid MIC at 8 ug/ml after 7 days by microdilution checkerboard assay; assay type: functional; conditions: 168 h; method in brief: as §1
[23] = system: Mycobacterium tuberculosis; assay: Antibacterial activity against Mycobacterium tuberculosis H37Rv ATCC 27294T assessed as ethidium bromide MIC at 2 ug/ml after 7 days by microdilution checkerboard assay; assay type: functional; conditions: 168 h; method in brief: as §1
[24] = system: Mycobacterium tuberculosis; assay: Antibacterial activity against Mycobacterium tuberculosis H37Rv ATCC 27294T assessed as amikacin MIC at 0.5 ug/ml after 7 days by microdilution checkerboard assay; assay type: functional; conditions: 168 h; method in brief: as §1
[25] = system: Mycobacterium tuberculosis; assay: Antibacterial activity against Mycobacterium tuberculosis H37Rv ATCC 27294T assessed as ofloxacin MIC at 0.5 ug/ml after 7 days by microdilution checkerboard assay; assay type: functional; conditions: 168 h; method in brief: as §1
[26] = system: Mycobacterium tuberculosis; assay: Antibacterial activity against Mycobacterium tuberculosis H37Rv ATCC 27294T assessed as rifampin MIC at 2 ug/ml after 7 days by microdilution checkerboard assay; assay type: functional; conditions: 168 h; method in brief: as §2
[27] = system: Mycobacterium tuberculosis; assay: Antibacterial activity against Mycobacterium tuberculosis H37Rv ATCC 27294T assessed as amikacin MIC at 4 ug/ml after 7 days by microdilution checkerboard assay; assay type: functional; conditions: 168 h; method in brief: as §1
[28] = system: Mycobacterium tuberculosis; assay: Antibacterial activity against Mycobacterium tuberculosis H37Rv ATCC 27294T assessed as amikacin MIC at 1 ug/ml after 7 days by microdilution checkerboard assay; assay type: functional; conditions: 168 h; method in brief: as §1
[29] = system: Mycobacterium tuberculosis; assay: Antibacterial activity against Mycobacterium tuberculosis H37Rv ATCC 27294T assessed as rifampin MIC at 8 ug/ml after 7 days by microdilution checkerboard assay; assay type: functional; conditions: 168 h; method in brief: as §2
[30] = system: Mycobacterium tuberculosis; assay: Antibacterial activity against Mycobacterium tuberculosis H37Rv ATCC 27294T assessed as ofloxacin MIC at 16 ug/ml after 7 days by microdilution checkerboard assay; assay type: functional; conditions: 168 h; method in brief: as §1
[31] = system: Mycobacterium tuberculosis; assay: Antibacterial activity against Mycobacterium tuberculosis H37Rv ATCC 27294T assessed as isoniazid MIC at 2 ug/ml after 7 days by microdilution checkerboard assay; assay type: functional; conditions: 168 h; method in brief: as §1
[32] = system: Mycobacterium tuberculosis; assay: Antibacterial activity against Mycobacterium tuberculosis H37Rv ATCC 27294T assessed as isoniazid MIC at 0.5 ug/ml after 7 days by microdilution checkerboard assay; assay type: functional; conditions: 168 h; method in brief: as §1
[33] = system: Mycobacterium tuberculosis; assay: Antibacterial activity against Mycobacterium tuberculosis H37Rv ATCC 27294T assessed as amikacin MIC at 8 ug/ml after 7 days by microdilution checkerboard assay; assay type: functional; conditions: 168 h; method in brief: as §1
[34] = system: Mycobacterium tuberculosis; assay: Antibacterial activity against Mycobacterium tuberculosis H37Rv ATCC 27294T assessed as ethidium bromide MIC at 0.5 ug/ml after 7 days by microdilution checkerboard assay; assay type: functional; conditions: 168 h; method in brief: as §1
[35] = system: Mycobacterium tuberculosis; assay: Antibacterial activity against Mycobacterium tuberculosis H37Rv ATCC 27294T assessed as ofloxacin MIC at 1 ug/ml after 7 days by microdilution checkerboard assay; assay type: functional; conditions: 168 h; method in brief: as §1
[36] = system: Mycobacterium tuberculosis; assay: Antibacterial activity against Mycobacterium tuberculosis H37Rv ATCC 27294T assessed as ethidium bromide MIC at 8 ug/ml after 7 days by microdilution checkerboard assay; assay type: functional; conditions: 168 h; method in brief: as §1
[37] = system: Mycobacterium tuberculosis; assay: Antibacterial activity against Mycobacterium tuberculosis H37Rv ATCC 27294T assessed as ofloxacin MIC at 4 ug/ml after 7 days by microdilution checkerboard assay; assay type: functional; conditions: 168 h; method in brief: as §1
[38] = system: Mycobacterium tuberculosis; assay: Antibacterial activity against Mycobacterium tuberculosis H37Rv ATCC 27294T assessed as amikacin MIC at 0.25 ug/ml after 7 days by microdilution checkerboard assay; assay type: functional; conditions: 168 h; method in brief: as §1

Compound CCSc1nnc(COc2ccccc2C2=NOC(c3ccc(Cl)cc3Cl)C2)n1NC(C)=O (stereo not drawn) has an MIC [1] of 1 µg/mL, an MIC [2] of 0.5 µg/mL and an MIC [3] of 2 µg/mL (≈ 3.95 µM). For the same compound, the MIC [4] was 1 µg/mL, the MIC [5] was 0.5 µg/mL and the MIC [6] was 0.39 µg/mL. The MIC [7] was 12.5 µg/mL, the MIC [8] was 0.1 µg/mL and the MIC [9] was 0.00156 µg/mL. The MIC [10] was 0.1 µg/mL, the MIC [11] was 1 µg/mL and the IC50 [12] was 9.7 µg/mL (≈ 19.2 µM). It also gave an MIC [13] of 1 µg/mL, an MIC [14] of 0.1 µg/mL and an MIC [15] of 0.0156 µg/mL. For the same compound, the MIC [16] was 6.25 µg/mL, the MIC [17] was 2 µg/mL and the MIC [18] was 12.5 µg/mL. For the same compound, the MIC [19] was 8 µg/mL (≈ 15.8 µM), the MIC [20] was 0.0312 µg/mL and the MIC [21] was 0.125 µg/mL. For the same compound, the MIC [22] was 0.025 µg/mL, the MIC [23] was 12.5 µg/mL and the MIC [24] was 1 µg/mL. For the same compound, the MIC [25] was 1 µg/mL, the MIC [26] was 0.25 µg/mL and the MIC [27] was 1 µg/mL. For the same compound, the MIC [28] was 1 µg/mL, the MIC [29] was 0.0312 µg/mL and the MIC [30] was 0.0312 µg/mL. For the same compound, the MIC [31] was 0.1 µg/mL, the MIC [32] was 0.1 µg/mL and the MIC [33] was 0.25 µg/mL. It also gave an MIC [34] of 12.5 µg/mL, an MIC [35] of 1 µg/mL and an MIC [36] of 1.56 µg/mL. For the same compound, the MIC [37] was 1 µg/mL and the MIC [38] was 1 µg/mL.
